Source: ChEMBL document CHEMBL1208778, “Synthesis and anti-cancer activity of chalcone linked imidazolones” (2010)
Active and inactive are the calls of the source. The rule behind the calls is not given here.

Legend:
Assay type in all cases: functional
[1] = system: U-251; test: Growth inhibition of human U251 cells
Procedure, shortened: (§1)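 Compounds that passed a preliminary screen were tested at five doses in the NCI (Bethesda) in vitro Anticancer Screen Program against a 53-line human tumour panel spanning leukemia, lung, colon, CNS, melanoma, ovarian, renal, prostate and breast. Growth inhibition is reported as GI50.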

[2] = system: MCF7; test: Cell cycle arrest in human MCF7 cells assessed as accumulation at G1 phase at 30 uM after 24 hrs by FACS analysis
Procedure, shortened: (§2)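 MCF-7 cells were treated at 30 µM for 24 h alongside a DMSO control. Fractions in G0, G1, S and G2/M phases were measured by FACS, and values are means of three experiments.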

[3] = system: RXF 393; test: Growth inhibition of human RXF393 cells
Procedure, shortened: (§3)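 Five-dose testing was run within the NCI (Bethesda) in vitro Anticancer Screen Program on a panel of 53 human tumour cell lines from nine cancer types. Growth inhibition is reported as GI50.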

[4] = system: NCI-H460; test: Growth inhibition of human NCI-H460 cells; procedure, shortened: as §3
[5] = system: NCI-H23; test: Growth inhibition of human NCI-H23 cells; procedure, shortened: as §3
[6] = system: NCI/ADR-RES; test: Growth inhibition of human NCI/ADR-RES cells; procedure, shortened: as §3
[7] = system: M14; test: Growth inhibition of human M14 cells; procedure, shortened: as §3
[8] = system: COLO 205; test: Growth inhibition of human COLO205 cells; procedure, shortened: as §3
[9] = system: SF-295; test: Growth inhibition of human SF295 cells; procedure, shortened: as §3
[10] = system: MCF7; test: Cell cycle arrest in human MCF7 cells assessed as accumulation at S phase at 10 uM after 24 hrs by FACS analysis
Procedure, shortened: (§4)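 MCF-7 breast carcinoma cells were exposed to 10 µM test compound for 24 h, with DMSO as the vehicle control. Cell-cycle distribution was read by FACS as the percentage of cells in G0, G1, S and G2/M.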

[11] = system: TK-10; test: Growth inhibition of human TK10 cells; procedure, shortened: as §1
[12] = system: HCC 2998; test: Growth inhibition of human HCC2998 cells; procedure, shortened: as §3
[13] = system: A549; test: Growth inhibition of human A549 cells; procedure, shortened: as §3
[14] = system: HCT-15; test: Growth inhibition of human HCT15 cells; procedure, shortened: as §3
[15] = system: MCF7; test: Cell cycle arrest in human MCF7 cells assessed as accumulation at S phase at 30 uM after 24 hrs by FACS analysis; procedure, shortened: as §2
[16] = system: MCF7; test: Cell cycle arrest in human MCF7 cells assessed as accumulation at G2/M phase at 30 uM after 24 hrs by FACS analysis; procedure, shortened: as §2
[17] = Growth inhibition of human Hs 578T cells; procedure, shortened: as §3
[18] = system: OVCAR-4; test: Growth inhibition of human OVCAR4 cells; procedure, shortened: as §3
[19] = system: MCF7; test: Cell cycle arrest in human MCF7 cells assessed as accumulation at G1 phase at 10 uM after 24 hrs by FACS analysis; procedure, shortened: as §4
[20] = system: MCF7; test: Cell cycle arrest in human MCF7 cells assessed as accumulation at G2/M phase at 10 uM after 24 hrs by FACS analysis; procedure, shortened: as §4
[21] = system: ACHN; test: Growth inhibition of human ACHN cells; procedure, shortened: as §3
[22] = system: MDA-MB-231; test: Growth inhibition of human MDA-MB-231 cells; procedure, shortened: as §3
[23] = system: K562; test: Growth inhibition of human K562 cells; procedure, shortened: as §3
[24] = system: 786-0; test: Growth inhibition of human 786-0 cells; procedure, shortened: as §3
[25] = system: A498; test: Growth inhibition of human A498 cells; procedure, shortened: as §3
[26] = system: NCI-H226; test: Growth inhibition of human NCI-H226 cells; procedure, shortened: as §3
[27] = system: KM12; test: Growth inhibition of human KM12 cells; procedure, shortened: as §3
[28] = system: SNB-19; test: Growth inhibition of human SNB19 cells; procedure, shortened: as §1
[29] = system: SK-MEL-28; test: Growth inhibition of human SK-MEL-28 cells; procedure, shortened: as §3
[30] = system: HCT-116; test: Growth inhibition of human HCT116 cells; procedure, shortened: as §3
[31] = system: OVCAR-8; test: Growth inhibition of human OVCAR8 cells; procedure, shortened: as §3
[32] = system: NCI-H522; test: Growth inhibition of human NCI-H522 cells; procedure, shortened: as §3
[33] = system: MCF7; test: Cell cycle arrest in human MCF7 cells assessed as accumulation at G0 phase at 30 uM after 24 hrs by FACS analysis; procedure, shortened: as §2
[34] = system: CAKI-1; test: Growth inhibition of human Caki1 cells; procedure, shortened: as §3
[35] = system: SF-539; test: Growth inhibition of human SF539 cells; procedure, shortened: as §3
[36] = system: MCF7; test: Growth inhibition of human MCF7 cells; procedure, shortened: as §3
[37] = system: BT-549; test: Growth inhibition of human BT549 cells; procedure, shortened: as §3
[38] = system: SN12C; test: Growth inhibition of human SN12C cells; procedure, shortened: as §1
[39] = system: HOP-62; test: Growth inhibition of human HOP62 cells; procedure, shortened: as §3
[40] = system: SK-OV-3; test: Growth inhibition of human SKOV3 cells; procedure, shortened: as §1
[41] = system: NCI-H322M; test: Growth inhibition of human NCI-H322M cells; procedure, shortened: as §3
[42] = system: SK-MEL-2; test: Growth inhibition of human SK-MEL-2 cells; procedure, shortened: as §3
[43] = system: OVCAR-5; test: Growth inhibition of human OVCAR5 cells; procedure, shortened: as §3
[44] = system: OVCAR-3; test: Growth inhibition of human OVCAR-3 cells; procedure, shortened: as §3
[45] = system: SF-268; test: Growth inhibition of human SF268 cells; procedure, shortened: as §3
[46] = system: HOP-92; test: Growth inhibition of human HOP92 cells; procedure, shortened: as §3
[47] = system: EKVX; test: Growth inhibition of human EKVX cells; procedure, shortened: as §3
[48] = system: MCF7; test: Cell cycle arrest in human MCF7 cells assessed as accumulation at G0 phase at 10 uM after 24 hrs by FACS analysis; procedure, shortened: as §4
[49] = system: HT-29; test: Growth inhibition of human HT-29 cells; procedure, shortened: as §3
[50] = system: UACC-62; test: Growth inhibition of human UACC62 cells; procedure, shortened: as §1
[51] = system: LOX IMVI; test: Growth inhibition of human LOXIMVI cells; procedure, shortened: as §3
[52] = system: T47D; test: Growth inhibition of human T47D cells; procedure, shortened: as §1
[53] = system: UACC-257; test: Growth inhibition of human UACC257 cells; procedure, shortened: as §1
[54] = system: PC-3; test: Growth inhibition of human PC3 cells; procedure, shortened: as §3
[55] = system: SW-620; test: Growth inhibition of human SW620 cells; procedure, shortened: as §1
[56] = Growth inhibition of human RPMI8266 cells; procedure, shortened: as §3
[57] = system: SK-MEL-5; test: Growth inhibition of human SK-MEL-5 cells; procedure, shortened: as §3
[58] = system: UO-31; test: Growth inhibition of human UO31 cells; procedure, shortened: as §1
[59] = system: Malme-3M; test: Growth inhibition of human MALME-3M cells; procedure, shortened: as §3
[60] = system: SNB-75; test: Growth inhibition of human SNB75 cells; procedure, shortened: as §1
[61] = system: MDA-MB-435; test: Growth inhibition of human MDA-MB-435 cells; procedure, shortened: as §3

COc1cc(/C=C/C(=O)c2cccc(-n3cc(-c4ccc(Cl)cc4)[nH]c3=O)c2)cc(OC)c1OC
GI50 [1]: 2.12 µM | Activity [2]: 44% | GI50 [3]: 3.22 µM | GI50 [4]: 3.74 µM | GI50 [5]: 3.56 µM | GI50 [6]: 2.36 µM | GI50 [7]: 4.36 µM | GI50 [8]: 7.38 µM | GI50 [9]: 24.3 µM | Activity [10]: 13.91% | GI50 [11]: 6.46 µM | GI50 [12]: 2.46 µM | GI50 [13]: inactive | GI50 [14]: 3.85 µM | Activity [15]: 17% | Activity [16]: 27% | GI50 [17]: 5.96 µM | GI50 [18]: 11.4 µM | Activity [19]: 67.68% | Activity [20]: 13.92% | GI50 [21]: 7.17 µM | GI50 [22]: 13.8 µM | GI50 [23]: 3.69 µM | GI50 [24]: 2.14 µM | GI50 [25]: 30.2 µM | GI50 [26]: inactive | GI50 [27]: 5.45 µM | GI50 [28]: 16.1 µM | GI50 [29]: 10.9 µM | GI50 [30]: 1.39 µM | GI50 [31]: 3.85 µM | GI50 [32]: 4.1 µM | Activity [33]: 12% | GI50 [34]: inactive | GI50 [35]: 3.49 µM | GI50 [36]: 1.74 µM | GI50 [37]: 12.3 µM | GI50 [38]: 5.14 µM | GI50 [39]: inactive | GI50 [40]: 31.4 µM | GI50 [41]: 12.9 µM | GI50 [42]: 3.44 µM | GI50 [43]: 3.11 µM | GI50 [44]: 2.4 µM | GI50 [45]: 5.07 µM | GI50 [46]: inactive | GI50 [47]: inactive | Activity [48]: 4.49% | GI50 [49]: 2 µM | GI50 [50]: 8.88 µM | GI50 [51]: 1.72 µM | GI50 [52]: 6.65 µM | GI50 [53]: 17.4 µM | GI50 [54]: inactive | GI50 [55]: 1.75 µM | GI50 [56]: 3.92 µM | GI50 [57]: 8.7 µM | GI50 [58]: 7.03 µM | GI50 [59]: 18.1 µM | GI50 [60]: inactive | GI50 [61]: 3.63 µM
